A selection: hits, their analogues and other compounds. The true share with any hit is near 2%.
NR2E3 ag-1: inhibitors of NR2E3-RetCOR corepressor binding, primary screen, NR2E3 agonist project, biochemical, TR-FRET, GST-NR2E3, biotin-RetCOR. AID 2300, 2010. inhibition of corepressor binding, % at 4.78 µM. Photoreceptor-specific nuclear receptor (Homo sapiens), Q9Y5X4. 1536-well. 320,000 compounds, 0.12% hits;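 active = percent inhibition above the cutoff of mean plus 3 SD of all tested compounds, set per screening campaign, cut at about 20% in these data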;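 also: 0% = DMSO wells and 100% = biotin wells as full block of FRET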
Target sequence (Q9Y5X4 whole entry, looked up): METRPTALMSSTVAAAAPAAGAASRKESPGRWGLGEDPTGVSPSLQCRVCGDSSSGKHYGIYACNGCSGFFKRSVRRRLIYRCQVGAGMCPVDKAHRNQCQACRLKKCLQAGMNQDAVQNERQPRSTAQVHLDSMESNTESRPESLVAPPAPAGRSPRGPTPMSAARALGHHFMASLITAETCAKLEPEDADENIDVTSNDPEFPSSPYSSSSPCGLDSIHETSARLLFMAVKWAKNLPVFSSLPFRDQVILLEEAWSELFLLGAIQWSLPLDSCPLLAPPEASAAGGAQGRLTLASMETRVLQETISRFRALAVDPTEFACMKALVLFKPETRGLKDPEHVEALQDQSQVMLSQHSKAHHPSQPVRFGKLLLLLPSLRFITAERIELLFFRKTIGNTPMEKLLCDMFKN
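Material: NR2E3–RetCOR corepressor complex | Quantity: 1.35 nM GST-tagged NR2E3 final | Schedule: 5 h at 4 °C | Replication: Singlicate compound wells | Reagent: RetCOR corepressor, biotinylated, 7 nM | Controls: Biotin wells as high control, 0.6% DMSO wells as low control | Signal: TR-FRET, Eu(K)-anti-GST donor, streptavidin-D2 acceptor, ex 340, em 617/671 nm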
NR2E3 ag-2: NR2E3 agonists in two-hybrid cells, primary screen, cell-based, luminescence, CHO-S, Gal4-NCOR/VP16-NR2E3. Photoreceptor-specific nuclear receptor (Homo sapiens), Q9Y5X4. luciferase. inhibition of corepressor binding, % at 3.98 µM. 360,000 compounds, 0.35% hits;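 active = inhibition above the mean of all tested compounds plus 3 SD, cut at about 70% in these data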;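 also: 0% = DMSO with NR2E3 transfected cells and 100% = cells lacking NR2E3 construct; higher means lower luciferase signal from less NR2E3 corepressor binding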
TROY signal inh: inhibitors of TROY-driven NF-kB signaling, primary screen, Q293 LMP1-TROYcd cells, NF-kB luciferase, uHTS | Q293 LMP1-TROYcd NF-kB luciferase reporter, 4 h | 360,000 compounds, 0.98% hits | inhibition, % at 10 µM | AID 1347056, 2019;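 active = compounds whose plate-normalised and pattern-corrected inhibition of the luciferase reporter signal at the single screening dose is 50% or more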
EBV LMP1 NFkB: EBV LMP1-driven NF-kappaB luciferase reporter inhibitors, primary screen, cell-based, luminescence, single point | LMP1-induced NF-kappaB luciferase reporter cells | 350,000 compounds, 0.69% hits | inhibition, % at 12.5 µM | AID 504558, 2011; in the data active = inhibition above about 41%;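 also: 0% = neutral control wells and 100% = reference inhibitor control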
HIF activator: HIF pathway transcriptional activators, primary screen, cell-based, U2OS HRE-luciferase, luminescence. U2OS HRE-luciferase reporter; normalized: DMSO 0%, desferrioxamine 100%. activation, % at 7.5 µM (by protocol). 300,000 compounds, 0.32% hits. AID 1910, 2009;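 active = mean activation of at least 10% of the iron chelator positive control signal, with at least half of replicates also reaching 10%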
Starred values were filed as active, the others as inactive; . = not tested or not shown; ! = not active in a repeat.

SMILES	NR2E3 ag-1	NR2E3 ag-2	TROY signal inh	EBV LMP1 NFkB	HIF activator
Cc1cc(=O)[nH]c(N/N=C/c2ccccc2Cl)n1	-1	-49	-11	-5	1
CC1(C)CCC/C(=C\c2ccccc2)C1=O	1	-7	4	2	0
COc1cc(NC(=O)CCc2c(C)noc2C)c(Cl)cc1C(=O)O	.	-11	7	-8	.
O=C(Nc1nc(-c2ccccc2)cs1)c1ccc(N2CCOCC2)c([N+](=O)[O-])c1	-1	67	83*	26	0
Oc1c(C(Nc2nc3ccccc3s2)c2ccco2)ccc2cccnc12 (configuration not stated)	7	6	14	61*	31*
CSCCC(=O)N1CCC(n2nccc2NC(=O)CCCc2ccccc2)CC1	4	-15	-24	-8	0
CC(C)(C)c1ccc(C(=O)N2CCC(=O)N(C(CO)Cc3ccccc3)CC2)cc1 (configuration not stated)	2	9	-32	78*	-2
Cc1csc(NC(=O)c2cn3ccccc3n2)n1	1	-72	62*	68*	-3
CCOC(=O)c1cnc(-n2nc(C)cc2C)nc1Oc1ccccc1F	3	-27	-17	.	0
CSc1cccc(NC(=O)c2cnn3ccccc23)c1	-2	-112	-59	-18	2
Cc1ccc(S(=O)(=O)NNC(=O)CCC(=O)Nc2ccccc2Cl)cc1	.	-17	20	2	.
Cn1cnnc1SCC(=O)NC1CCCC1	3	18	-10	-6	0
O=C(NC(=S)Nc1ccc2c(c1)OCCO2)c1cccc(Br)c1	-2	-123	-36	-30	3
Cc1ccc(SC(C)c2nc(-c3ccccc3)no2)cc1 (configuration not stated)	1	0	-43	59*	1
O=C(c1ccccc1)N1CCC(=O)N(C(CO)Cc2ccccc2)CC1 (configuration not stated)	-3	5	-20	-2	-1
COc1ccc(-c2cn3cc(C)ccc3n2)cc1OC	1	-132	-69	6	1
CCCCC/C=C\C/C=C\C/C=C\CCCCC(=O)O	-1	-33	-30	53*	.
O=c1oc2ccccc2cc1-c1cn2ccccc2n1	1	-59	71*	68*	-2
O=C(NCC1CCCO1)c1cc(-c2ccccc2)on1 (configuration not stated)	-4	-90	-65	-21	15*
Cn1nnnc1Sc1ncnc2scc(-c3cccc(S(C)(=O)=O)c3)c12	5	-14	27	47*	.
COc1ccc(C(=O)N/N=C(\C)c2ccccn2)cc1OC	4	-13	-25	27	3
CCCOc1ccc(/C(O)=C2/C(=O)C(=O)N(CCOC)C2c2cccnc2)cc1 (configuration not stated)	5	.	.	.	0
O=C(Cc1cccc2ccccc12)NCCc1ccccc1	-4	0	5	-5	-1
COc1cc(C(C)=O)ccc1OCC(O)CN1CCN(c2ccc(C)cc2C)CC1 (configuration not stated)	3	-28	6	16	0
CCc1c(C2(O)CCCCC2)[nH]c2ccc(C(F)(F)F)cc12	2	-7	56*	-9	-1
SMILES	NR2E3 ag-1	NR2E3 ag-2	TROY signal inh	EBV LMP1 NFkB	HIF activator
C=CCNC(=O)c1ccc(CSc2nc3ccccc3s2)cc1	1	-39	12	-1	2
COc1ccc2c(c1)c(C(=O)O)c(C)n2-c1ccc(Cl)cc1	1	-28	19	0	1
CCc1cc(Cl)c(OC)c(C(=O)NC[C@@H]2CCCN2CC)c1O	-1	-22	4	71*!	0
Oc1cccc2ccc(/C=C/c3ccccc3Br)nc12	3	-131	55*	12	-3
Cc1nnc(SCC(=O)Nc2cc(-c3cc(C)c(C)cc3C)nn2-c2ccccc2)s1	2	-57	-8	50*	0
O=C(COc1ccccc1-c1ccccc1)N/N=C/c1cccc2ccccc12	-1	32	28	7	1
CS(=O)(=O)N(CC(=O)N1CCN(c2cccc(Cl)c2)CC1)C1CCCCC1	-4	-24	18	-1	-1
COCCNC(=O)c1ccccc1NC(=O)CN(c1ccc2c(c1)OCO2)S(C)(=O)=O	1	6	10	-9	0
Cc1ccc(NC(=S)NNc2ncc(C(F)(F)F)cc2Cl)c(C)c1	0	17	21	7	0
Oc1ccc(Cl)cc1Nc1nc(NCC2CCCO2)c2ccccc2n1 (configuration not stated)	1	19	51*	7	-2
CC(C)[C@H](NS(=O)(=O)c1ccccc1)C(=O)OCC(=O)NCc1ccc2c(c1)OCO2	.	-2	-12	-6	.
CC(=NNC(=S)N1CCN(c2ccccn2)CC1)c1ccccn1	.	4	-4	0	.
COc1cc(C2Nc3ccccc3C(=O)N2c2ccc3c(c2)OCCO3)ccc1OCC(C)C (configuration not stated)	6	-138	24	26	-1
CC1(C)COC(Cc2ccccc2)=N1	.	3	1	4	.
CC(=O)Nc1ccc(NS(=O)(=O)c2ccc3c(c2)n(C)c(=O)n3C)cc1	-2	15	-2	-8	0
CCN1C/C(=C\c2cccc([N+](=O)[O-])c2)C(=O)/C(=C/c2cccc([N+](=O)[O-])c2)C1	.	-11	2	91*	.
CCn1c2ccccc2c2cc(/C=N/NC(=O)c3ccccc3)ccc21	2	-131	0	79*	-1
Cc1ccc([N+](=O)[O-])cc1N=Nc1c(-c2ccc([N+](=O)[O-])cc2)[nH]n(C(N)=S)c1=O	.	-13	64*	26	1
N/C(=N\OC(=O)c1cccc(F)c1)c1ccccn1	-2	-111	61*	23	-3
O=C(Nc1ccccc1O)c1ccc(NC(=O)C2CC2)cc1	0	-84	-37	31	58*
Cc1ccc(NC2=CC(=O)C(=O)c3ccccc32)c(C)c1	8	-20	74*	1	.
CCCSc1nsc(NC(=O)C(c2ccccc2)c2ccccc2)n1	-1	24	55*	2	0
O=[N+]([O-])c1ccc(-c2cnc3ccccc3n2)cc1	5	-35	-55	-3	2
COc1ccc(OC)c(S(=O)(=O)N/N=C\c2ccc3c(c2)OCO3)c1	3	5	-23	-10	1
C#CC(=O)N(c1cc(OC)ccc1OC)C(C(=O)NC1CCCC1)c1cccs1 (configuration not stated)	2	12	13	73*	-4

High-throughput results from PubChem BioAssay.
